Assay results reported in article PMC2895766 (Journal of medicinal chemistry, 2010).

Assays:
mice = conditions: cited from earlier work
[1] = system: α1*-, α3β4*-, α4β2-, or α4β4-nAChR; format: cell-based, human; conditions: highest concentration tested 100 μM
[2] = biological target: human NE transporters [h(NET)] (Homo sapiens, UniProt P23975); experiment: Inhibition of [3H]norepinephrine uptake in HEK293 cells expressing hNET; format: cell-based; conditions: ratio of IC50 values
α4β2-nAChR = α4β2-nAChR (Homo sapiens, UniProt P17787+P43681); experiment: 86Rb+ efflux assay, antagonism of carbamylcholine response, SH-EP1-hα4β2 cells; format: cell-based
Chain of α4β2-nAChR (P43681 29-627 limits assumed): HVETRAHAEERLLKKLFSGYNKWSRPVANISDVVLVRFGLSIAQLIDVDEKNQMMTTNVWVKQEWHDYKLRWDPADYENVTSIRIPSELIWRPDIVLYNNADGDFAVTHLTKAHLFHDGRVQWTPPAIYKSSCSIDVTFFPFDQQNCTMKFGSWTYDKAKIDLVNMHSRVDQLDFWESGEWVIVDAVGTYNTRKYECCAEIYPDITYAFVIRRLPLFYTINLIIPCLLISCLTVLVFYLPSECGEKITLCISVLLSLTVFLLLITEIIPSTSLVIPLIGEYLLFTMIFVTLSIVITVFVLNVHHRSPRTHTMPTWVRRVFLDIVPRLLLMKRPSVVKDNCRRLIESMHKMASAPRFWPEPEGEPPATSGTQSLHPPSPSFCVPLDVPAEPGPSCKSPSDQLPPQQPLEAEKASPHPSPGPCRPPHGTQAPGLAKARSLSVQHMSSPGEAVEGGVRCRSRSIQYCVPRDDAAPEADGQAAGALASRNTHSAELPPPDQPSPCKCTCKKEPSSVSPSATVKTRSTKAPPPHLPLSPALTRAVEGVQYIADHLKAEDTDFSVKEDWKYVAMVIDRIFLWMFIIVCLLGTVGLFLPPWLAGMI
Chain of α4β2-nAChR (P17787 26-502): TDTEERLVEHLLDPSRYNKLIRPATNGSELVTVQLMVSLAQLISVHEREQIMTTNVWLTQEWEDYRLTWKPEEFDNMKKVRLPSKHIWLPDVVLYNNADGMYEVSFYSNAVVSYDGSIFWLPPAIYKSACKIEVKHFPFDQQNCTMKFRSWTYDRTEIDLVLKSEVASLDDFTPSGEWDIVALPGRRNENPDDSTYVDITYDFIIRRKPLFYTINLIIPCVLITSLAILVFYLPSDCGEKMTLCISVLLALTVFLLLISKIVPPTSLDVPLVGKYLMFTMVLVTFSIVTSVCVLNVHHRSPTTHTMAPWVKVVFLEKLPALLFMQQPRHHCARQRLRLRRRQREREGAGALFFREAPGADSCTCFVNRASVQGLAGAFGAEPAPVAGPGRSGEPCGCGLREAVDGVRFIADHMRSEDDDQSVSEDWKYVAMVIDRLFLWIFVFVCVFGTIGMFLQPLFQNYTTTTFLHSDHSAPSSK

[3] = system: nicotine-mediated antinociception (tail-flick); experiment: Tail-flick test, blockade of nicotine-induced antinociception; format: in vivo; conditions: mice
Procedure, shortened: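 Mice got saline or test compound 15 min before nicotine (2.5 mg/kg s.c.) and were tested 5 min after nicotine. Radiant heat was applied to the upper tail with a 10 s cutoff, and a pre-treatment control latency (2–4 s) was taken for each mouse. Blockade was scored as %MPE = [(test − control)/(10 − control)] × 100 and expressed as AD50 in mg/kg.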

Chain of human NE transporters [h(NET)] (P23975 whole entry): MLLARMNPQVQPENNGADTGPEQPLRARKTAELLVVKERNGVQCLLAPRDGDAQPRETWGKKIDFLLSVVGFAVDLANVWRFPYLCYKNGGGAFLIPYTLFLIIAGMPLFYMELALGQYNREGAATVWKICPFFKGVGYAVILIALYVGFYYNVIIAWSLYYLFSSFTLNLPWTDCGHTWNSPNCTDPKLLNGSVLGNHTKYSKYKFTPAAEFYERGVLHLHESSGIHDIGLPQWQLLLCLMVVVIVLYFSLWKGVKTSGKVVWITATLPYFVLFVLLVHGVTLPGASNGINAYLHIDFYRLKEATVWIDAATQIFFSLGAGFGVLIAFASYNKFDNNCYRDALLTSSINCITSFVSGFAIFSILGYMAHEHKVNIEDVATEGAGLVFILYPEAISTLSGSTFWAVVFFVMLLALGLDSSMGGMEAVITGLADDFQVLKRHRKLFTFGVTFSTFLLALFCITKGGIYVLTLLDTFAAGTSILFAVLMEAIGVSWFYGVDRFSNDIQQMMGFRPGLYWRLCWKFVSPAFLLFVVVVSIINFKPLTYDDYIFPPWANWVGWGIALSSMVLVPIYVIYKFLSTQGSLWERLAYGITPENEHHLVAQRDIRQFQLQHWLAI

SMILES | extent of antagonism at all nAChR subtypes tested [1] | also measured
C[C@H]1NC(C)(C)CO[C@]1(O)c1cccc(Cl)c1 (racemic) [racemic hydroxybupropion] |  | convulsions after i.p. administration (mice): induced convulsions
C[C@H]1NC(C)(C)CO[C@]1(O)c1cccc(Cl)c1 [(2R,3R)-4a, (2R,3R)-2-(3-Chlorophenyl)-3,5,5-trimethylmorpholin-2-ol, reference compound] | full antagonist | 
C[C@@H]1NC(C)(C)CO[C@@]1(O)c1cccc(Cl)c1 [(2S,3S)-4a, (2S,3S)-2-(3-Chlorophenyl)-3,5,5-trimethylmorpholin-2-ol, reference compound] | full antagonist | times more potent than 2 in inhibiting NE uptake [2]: 7.7 times
C[C@@H]1NC(C)(C)CO[C@@]1(O)c1cccc(F)c1 [Compound 4c, (2S,3S)-2-(3-Fluorophenyl)-3,5,5-trimethylmorpholin-2-ol] | block all nAChR function at an adequately high concentration | 
C[C@@H]1NC(C)(C)CO[C@@]1(O)c1cccc(Br)c1 [Compound 4d, (2S,3S)-2-(3-Bromophenyl)-3,5,5-trimethylmorpholin-2-ol] | block all nAChR function at an adequately high concentration | selectivity for inhibition of α4β2-nAChR over NE uptake inhibition (α4β2-nAChR): ~ 1.7 fold
C[C@@H]1NC(C)(C)CO[C@@]1(O)c1cccc([N+](=O)[O-])c1 [Compound 4g, (2S,3S)-2-(3-Nitrophenyl)-3,5,5-trimethylmorpholin-2-ol] | block all nAChR function at an adequately high concentration | 
C[C@@H]1NC(C)(C)CO[C@@]1(O)c1cccc2ccccc12 [Compound 4q, (2S,3S)-2-(Naphthalen-1-yl)-3,5,5-trimethylmorpholin-2-ol] |  | fold higher activity in the tail-flick assay than (2S,3S)-4a [3]: ~ 5 fold
C[C@@H]1NC(C)(C)CO[C@@]1(O)c1ccc2ccccc2c1 [Compound 4r, (2S,3S)-2-(Naphthalen-2-yl)-3,5,5-trimethylmorpholin-2-ol] |  | fold higher activity in the tail-flick assay than (2S,3S)-4a [3]: ~ 5 fold
CCC[C@@H]1NC(C)(C)CO[C@@]1(O)c1cccc(Cl)c1 [Compound 4t, (2S,3S)-2-(3-Chlorophenyl)-5,5-dimethyl-3-propyl-morpholin-2-ol] | full antagonist | 
